Tests used:
[1] = system: Trypanosoma brucei; assay: Antitrypanosomal activity against Trypanosoma brucei after 3 days by alamar blue assay; type: functional, organism-based; conditions: 72 h
Summary of the method: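 Cultured T. brucei seeded at 1 × 10^4 cells/ml in 384-well format, incubated with or without inhibitor (100 μM to 30 nM) for three days; viable cells then counted by Alamar Blue read-out; EC50 derived from the dose series.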

[2] = system: MRC5; assay: Cytotoxicity against human MRC5 cells after 3 days by alamar blue assay; type: cell-based; conditions: MRC5, 72 h
Summary of the method: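 Cultured human MRC5 cells at 1 × 10^4 cells/ml in 384-well format, incubated with or without inhibitor over 100 μM to 30 nM for three days. Viable cell number then counted by Alamar blue.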

[3] = target: T1, UDP-galactose 4-epimerase (Trypanosoma brucei, UniProt Q8T8E9); assay: Inhibition of hexahistidine-tagged Trypanosoma brucei UDP-galactose-4'epimerase expressed in Escherichia coli
T1 sequence (Q8T8E9 whole entry): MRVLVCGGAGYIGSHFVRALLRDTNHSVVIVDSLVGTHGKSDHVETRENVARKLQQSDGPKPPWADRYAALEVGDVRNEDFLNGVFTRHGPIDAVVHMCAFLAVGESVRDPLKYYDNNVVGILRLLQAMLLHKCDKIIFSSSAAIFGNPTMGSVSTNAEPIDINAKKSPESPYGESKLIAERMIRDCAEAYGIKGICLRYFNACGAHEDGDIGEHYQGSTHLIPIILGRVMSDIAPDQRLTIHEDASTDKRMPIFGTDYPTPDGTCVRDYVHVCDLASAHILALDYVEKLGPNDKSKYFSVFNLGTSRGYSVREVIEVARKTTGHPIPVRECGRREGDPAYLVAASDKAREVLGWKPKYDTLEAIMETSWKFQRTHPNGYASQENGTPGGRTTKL
Summary of the method: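 Recombinant enzyme reacted with 100 μM UDP-Gal and 100 μM β-NAD+ (5 μg/mL enzyme, 1 mM Tris pH 7.6, 1% DMSO), with or without inhibitor (0.03-100 μM), at 37 °C for 30 min. Quenched with NaOH. UDP-Gal to UDP-Glc conversion followed by HPAEC, detection at 260 nm. IC50 from a four-parameter fit over three independent experiments.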

SMILES	EC50 [1]	EC50 [2]	IC50 [3]
COC1C(OC(=O)c2ccc(C)[nH]2)C(O)C(Oc2ccc3c(O)c(NC(=O)c4ccc(O)c(CC=C(C)C)c4)c(=O)oc3c2Cl)OC1(C)C (centres undefined)	4.4 µM	> 50 µM	5 µM
O=C(O)c1ccccc1-c1ccccc1C(=O)Nc1ccc2c(c1)Cc1cc(NC(=O)c3ccccc3-c3ccccc3C(=O)O)ccc1-2	> 50 µM	> 50 µM	0.9 µM
O=C(O)c1ccccc1-c1ccccc1C(=O)Nc1ccc2c(c1)C(O)c1ccccc1-2 (centres undefined)	> 50 µM	> 50 µM	6.8 µM
O=C(O)c1cc(Cl)ccc1-c1ccc(Cl)cc1C(=O)NC1=CC2=C(CC1)c1c(Cl)cc(Cl)cc1C2	> 50 µM	35.2 µM	1.8 µM
O=C(O)c1ccccc1-c1ccccc1C(=O)Nc1ccc2c(c1)nc(O)c1ccccc12	> 50 µM	> 50 µM	3.6 µM
CCn1c2ccccc2c2cc(NC(=O)c3ccccc3-c3ccccc3C(=O)O)ccc21	> 50 µM	> 50 µM	5.6 µM
O=C(O)c1ccccc1-c1ccccc1C(=O)Nc1ccc2c(c1)Cc1ccccc1-2	> 50 µM	> 50 µM	4.6 µM
O=C(O)c1ccccc1-c1ccccc1C(=O)Nc1ccc2c(c1)C(=O)c1ccccc1-2	> 50 µM	> 50 µM	2.8 µM
O=C(O)c1ccccc1-c1ccccc1C(=O)Nc1ccc2c(c1)oc(=O)c1ccccc12		> 50 µM	3.2 µM
O=C(O)c1ccccc1-c1ccccc1C(=O)Nc1ccc2c(c1)-c1ccccc1C2	> 50 µM	> 50 µM	4.2 µM
O=C(O)c1ccccc1-c1ccccc1C(=O)Nc1cccc2c1-c1ccccc1C2	> 50 µM	> 50 µM	8 µM
O=C(O)c1ccccc1-c1ccccc1C(=O)Nc1ccc2c(c1)Cc1cc(F)ccc1-2	> 50 µM	> 50 µM	3.8 µM
O=C(O)c1ccccc1-c1ccccc1C(=O)Nc1cc2c3ccccc3ccc2c2ccccc12		> 50 µM	2.6 µM
O=C(O)c1cc(Cl)ccc1-c1ccc(Cl)cc1C(=O)Nc1ccc2c(c1)Cc1ccccc1-2		> 50 µM	3.3 µM

— ChEMBL document CHEMBL1177722, “Computer-aided identification of Trypanosoma brucei uridine diphosphate galactose 4'-epimerase inhibitors: toward the development of novel therapies for African sleeping sickness” (J Med Chem, 2010)
